Laboratory results taken from ChEMBL document CHEMBL3860031, “Design, synthesis and antitrypanosomal activity of some nitrofurazone 1,2,4-triazolic bioisosteric analogues” (Eur J Med Chem, 2016).

Assays:
Trypanosoma cruzi = test: Antitrypanosomal activity against amastigote stage of Trypanosoma cruzi Y infected in human U2OS cells after 96 hrs by Draq5 staining-based high content screening assay; type: functional, cell-based
Method in brief: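 U2OS cells (700/well, high glucose DMEM + 10% heat-inactivated FBS) seeded and incubated 24 h at 37 °C/5% CO2. Infected next day with 2800 Y strain trypomastigotes from LLC-MK2 cultures in low glucose DMEM + 2% FBS. Compounds added on day 3 as 15-point 2-fold dilutions, 1% DMSO final, top 200 µM. After 96 h, fixed in 4% paraformaldehyde, 5 µM Draq5 stain, imaged. Infection ratio normalized to infected/uninfected DMSO controls. EC50 from sigmoidal variable-slope fit. Duplicate wells, three independent experiments.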

[1] = Selectivity index, ratio of CC50 for human U2OS cells infected with amastigote stage of Trypanosoma cruzi Y to EC50 for amastigote stage of Trypanosoma cruzi Y; type: toxicity, cell-based; conditions: U2OS cells infected with Trypanosoma cruzi Y amastigotes, read-out: Ratio CC50/EC50
Method in brief: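 S.I. = CC50/EC50 from the infected U2OS high-content assay. When CC50 could not be calculated, S.I. = highest tested concentration/EC50.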

[2] = Cytotoxicity against non-infected human U2OS cells assessed as decrease in number of cells after 96 hrs by Draq5 staining-based high content screening assay; type: toxicity, cell-based
Method in brief: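 Separate plate with non-infected U2OS cells (700/well, DMEM + 10% FBS) and compounds in 15-point 2-fold dilutions, top 200 µM, 1% DMSO final. After 96 h, fixed with 4% paraformaldehyde, stained with 5 µM Draq5, cells counted by imaging. CC50 from sigmoidal variable-slope curve fitting.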

[3] = Cytotoxicity against human U2OS cells infected with amastigote stage of Trypanosoma cruzi Y assessed as decrease in number of cells after 96 hrs by Draq5 staining-based high content screening assay; type: toxicity, cell-based; conditions: U2OS cells infected with Trypanosoma cruzi Y amastigotes
Method in brief: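 Run on the same infected U2OS plates as the antiparasitic read (700 cells/well, 2800 Y strain trypomastigotes, compounds from day 3, 15-point 2-fold dilutions, top 200 µM, 1% DMSO final). Cells fixed after 96 h with 4% paraformaldehyde and stained with 5 µM Draq5. Total cell count compared with DMSO-treated infected controls. CC50 = concentration giving 50% cell number, from sigmoidal variable-slope fit. Three independent experiments.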

EC50 (Trypanosoma cruzi) [µM] | SMILES | Emax (Trypanosoma cruzi) [%] | selectivity ratio [1] | Activity [2] | CC50 at 96 h [3] [µM]
144 | O=C(Cn1cncn1)c1ccc(F)cc1F | 68.7 | > 1.4 | Non-Toxic | 
5.53 | O=C(Cn1cnc([N+](=O)[O-])n1)c1ccc(F)cc1F | 87 | > 36 | Non-Toxic | 
101 | NC(=O)NN=C(Cn1cnc([N+](=O)[O-])n1)c1ccc(F)cc1F | 95.2 | > 2 | Non-Toxic | 
63.1 | NC(=O)NN=C(Cn1cncn1)c1ccc(F)cc1F | 96.6 | > 3.1 | Non-Toxic | 
21.6 | NC(=S)NN=C(Cn1cnc([N+](=O)[O-])n1)c1ccc(F)cc1F | 92.8 | > 9.27 | Non-Toxic | 
15.4 | NC(=S)NN=C(Cn1cncn1)c1ccc(F)cc1F | 95.2 | > 13 | Non-Toxic | 
3.96 | O=C(Cn1ccnc1[N+](=O)[O-])NCc1ccccc1 [BENZNIDAZOLE] | 104 | > 101 |  | 
0.34 | CC1CS(=O)(=O)CCN1/N=C/c1ccc([N+](=O)[O-])o1 (stereo unspecified) [NIFURTIMOX] | 102 | 78.9 |  | 26.8
